Consider 68 molecules from ChEMBL document CHEMBL4400536, “Design and synthesis of aminothiazole based Hepatitis B Virus (HBV) capsid inhibitors” (Eur J Med Chem, 2019).

Molecules are shown by their SMILES. Activity calls are given as the source filed them. No cut-off for these calls is given here.

The nature of data set [1]: Cytotoxicity against human HepG2.2.15 cells. In kind it is cell-based, HepG2 2.2.15.
Data set [2] concerns the target Core antigen (Hepatitis B virus) (UniProt Q03732). The experiment in a line: Inhibition of GFP-fused Hepatitis B Virus capsid expressed in HEK293T cells at 50 uM after 48 hrs relative to control. It is filed as cell-based. In short, it runs like this: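 BiFC assay: HBc fused to Venus fragments VN (1–154) and VC (155–239) were co-transfected into 293T cells, then compounds were added. The dose series used 0, 0.5, 5 and 50 μM; SAR used 50 μM as percent inhibition. After 48 h, reconstituted fluorescence was read as mean fluorescent intensity on a plate reader, with fluorescence microscopy images.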

For data set [3], the system named is Hepatitis B virus. The experiment in a line: Antiviral activity against Hepatitis B virus infected in human HepG2.2.15 cells assessed as inhibition of viral replication after 7 days by RT-PCR analysis. In kind it is functional, organism-based. The note with it: for IC50: HepG2.2.15, 168 h.

Chain of Core antigen (Hepatitis B virus) (Q03732 as listed by the source): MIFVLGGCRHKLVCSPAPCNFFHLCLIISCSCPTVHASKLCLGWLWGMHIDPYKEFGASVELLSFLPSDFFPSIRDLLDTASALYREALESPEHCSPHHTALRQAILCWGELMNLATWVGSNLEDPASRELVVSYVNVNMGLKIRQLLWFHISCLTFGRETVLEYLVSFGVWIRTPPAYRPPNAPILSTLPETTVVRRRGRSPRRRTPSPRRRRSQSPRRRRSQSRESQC

In data set [1], `O=S(=O)(Nc1ncc(C(Oc2ccc3cc(Br)ccc3c2)c2ccc(Cl)cc2)s1)c1ccc2c(c1)CCO2` (centres undefined) had a cytotoxic concentration (CC50) greater than 50 µM. For the same molecule, in data set [2], the inhibition entry was “inactive”.
As to `COc1ccc(C(=O)Nc2ncc(C(Oc3ccc4cc(Br)ccc4c3)c3ccc(Cl)cc3)s2)cc1` (centres undefined), the IC50 in data set [3] worked out at 1450 nM. In data set [1], this molecule had a CC50 greater than 50 µM. This molecule also registered an inhibition in data set [2] of 54%.
Regarding `Cc1cc(Br)cc(OC(c2ccc(Cl)cc2)c2cnc(NC(=O)OC(C)(C)C)s2)c1` (centres undefined), the CC50 in data set [1] is greater than 50 µM. For the same molecule, the inhibition result in data set [2] was “inactive”.
As for `CCOC(=O)CCCNc1ncc(C(Oc2ccc3cc(Br)ccc3c2)c2ccc(Cl)cc2)s1` (centres undefined), the inhibition in data set [2] was 35%.
`CC(C)(C)OC(=O)Nc1ncc(C(Oc2ccc(OCc3ccccc3)cc2)c2ccc(Cl)cc2)s1` (centres undefined) registered a cytotoxic concentration (CC50) in data set [1] greater than 50 µM. Also, in data set [2], the inhibition entry was “inactive”.
On to `Cc1cc(C(C)C)ccc1OC(c1ccc(Cl)cc1)c1cnc(NC(=O)OC(C)(C)C)s1` (centres undefined), for which the CC50 in data set [1] is greater than 50 µM. Besides, in data set [2], the inhibition entry was “inactive”.
In data set [1], `O=C(Nc1ncc(Cc2ccc(F)cc2)s1)c1ccc(Br)cc1` yielded a CC50 greater than 50 µM. Moreover, in data set [2], the inhibition entry was “inactive”.
Regarding `O=C(Nc1ncc(C(Oc2ccc3cc(Br)ccc3c2)c2ccc(Cl)cc2)s1)c1ccccc1` (centres undefined), the inhibition in data set [2] turned out to be 58%.
On the same count and under the same terms, as for `COc1ccc(Br)c(COC(c2ccccc2)c2cnc(NC(=O)c3cccs3)s2)c1` (centres undefined), the figure is 45%; as for `O=S(=O)(Nc1ncc(C(Oc2ccc3cc(Br)ccc3c2)c2ccc(Cl)cc2)s1)c1cccc2nsnc12` (centres undefined), 50%.
Take `O=C(CCCCC(=O)Nc1ncc(Cc2ccc(F)cc2)s1)Nc1ncc(Cc2ccc(F)cc2)s1`: the cytotoxic concentration (CC50) in data set [1] is greater than 50 µM. Moreover, the inhibition result in data set [2] is “inactive”.
In data set [2], `CCCCC(CC)CNc1ncc(C(Oc2ccc3cc(Br)ccc3c2)c2ccc(Cl)cc2)s1` (centres undefined) had an inhibition of 55%.
`O=C(Nc1ncc(C(Oc2ccc3cc(Br)ccc3c2)c2ccc(Cl)cc2)s1)c1cc(F)c(F)cc1F` (centres undefined) had an inhibition in data set [2] of 44%.
The molecule `O=C(Nc1ncc(C(Oc2ccc3cc(Br)ccc3c2)c2ccc(Cl)cc2)s1)c1ccc(Br)cc1` (centres undefined) yielded a half-maximal cytotoxic concentration (CC50) in data set [1] greater than 50 µM. Further, the inhibition result in data set [2] was “inactive”.
On to `COCCNc1ncc(C(Oc2ccc3cc(Br)ccc3c2)c2ccc(Cl)cc2)s1` (centres undefined), for which the inhibition in data set [2] came to 37%.
`CC(C)(C)C(=O)Nc1ncc(C(Oc2ccc3cc(Br)ccc3c2)c2ccc(Cl)cc2)s1` (centres undefined) had an inhibition in data set [2] of 47%.
With `O=C(Nc1ncc(C(Oc2ccc3cc(Br)ccc3c2)c2ccc(Cl)cc2)s1)c1ccc(F)cc1Br` (centres undefined), the half-inhibitory concentration (IC50) in data set [3] stood at 3550 nM. Further, the half-maximal cytotoxic concentration (CC50) in data set [1] was greater than 50 µM. Moreover, the inhibition in data set [2] is 65%.
`O=C(Nc1ncc(Cc2ccc(F)cc2)s1)C1CCCCC1`: the CC50 in data set [1] was greater than 50 µM. Further, the inhibition result in data set [2] was “inactive”.
As to `Clc1ccc(C(Oc2ccc3cc(Br)ccc3c2)c2cnc(NCC3CCCCC3)s2)cc1` (centres undefined), the inhibition in data set [2] stood at 61%.
In data set [1], `CCc1ccc(S(=O)(=O)Nc2ncc(C(Oc3ccc4cc(Br)ccc4c3)c3ccc(Cl)cc3)s2)cc1` (centres undefined) gave a cytotoxic concentration (CC50) greater than 50 µM. In addition, the inhibition entry in data set [2] was “inactive”.
`CC(C)(C)OC(=O)Nc1ncc(C(Oc2ccc(Br)cc2)c2ccc(Cl)cc2)s1` (centres undefined) had a 50% cytotoxic concentration (CC50) in data set [1] greater than 50 µM. In data set [2], the inhibition entry was “inactive”.
In data set [2], `O=C(Nc1ncc(C(Oc2ccc3cc(Br)ccc3c2)c2ccc(Cl)cc2)s1)C1CC1` (centres undefined) displayed an inhibition of 67%.
In the case of `CC(=O)O[C@@H]1OC(C(=O)Nc2ncc(C(Oc3ccc4cc(Br)ccc4c3)c3ccc(Cl)cc3)s2)[C@@H](OC(C)=O)[C@@H](OC(C)=O)[C@H]1OC(C)=O` (some centres undefined), the inhibition in data set [2] was 40%.
Consider `O=C(Nc1ncc(C(OCc2ccc(F)cc2Br)c2ccccc2)s1)c1cccs1` (centres undefined), for which, in data set [2], the inhibition is 27%.
In data set [1], `O=S(=O)(Nc1ncc(C(Oc2ccc3cc(Br)ccc3c2)c2ccc(Cl)cc2)s1)c1ccc2ccccc2c1` (centres undefined) came in with a CC50 greater than 50 µM. For the same molecule, the inhibition entry in data set [2] is “inactive”.
`O=S(=O)(Nc1ncc(C(Oc2ccc3cc(Br)ccc3c2)c2ccc(Cl)cc2)s1)c1ccc(Cl)cc1` (centres undefined) had an inhibition in data set [2] of 50%.
Consider `O=C(Nc1ncc(Cc2ccc(F)cc2)s1)c1cccs1`, for which the IC50 in data set [3] stood at 6150 nM. Further, the half-maximal cytotoxic concentration (CC50) in data set [1] was greater than 500 µM.
Molecule `O=S(=O)(Nc1ncc(C(Oc2ccc3cc(Br)ccc3c2)c2ccc(Cl)cc2)s1)c1ccc(Cl)nc1` (centres undefined) returned an inhibition in data set [2] of 30%.
`O=C(Nc1ncc(C(Oc2ccc3cc(Br)ccc3c2)c2ccc(Cl)cc2)s1)C1CCCO1` (centres undefined) returned an inhibition in data set [2] of 35%.
Molecule `COC(=O)CCCCNc1ncc(C(Oc2ccc3cc(Br)ccc3c2)c2ccc(Cl)cc2)s1` (centres undefined) had an inhibition in data set [2] of 40%.
In data set [1], `O=C(Nc1ncc(Cc2ccc(Br)cc2)s1)c1ccc2ccccc2c1` showed a CC50 greater than 50 µM. In data set [2], the inhibition result is “inactive”.
With `COc1ccc(C(=O)Nc2ncc(C(Sc3ccc4ccccc4c3)c3ccc(Cl)cc3)s2)cc1` (centres undefined), in data set [2], the inhibition stood at 49%.
Same read-out and setting: as for `O=C(Nc1ncc(C(Oc2ccc3cc(Br)ccc3c2)c2ccc(Cl)cc2)s1)c1ccc(F)cc1F` (centres undefined), the figure is 51%; as for `COc1ccc(C(=O)Nc2ncc(C(Oc3ccc4ccc(Br)cc4c3)c3ccc(S(C)(=O)=O)cc3)s2)cc1` (centres undefined), “inactive”; as for `O=C(Nc1ncc(C(Oc2ccc3cc(Br)ccc3c2)c2ccc(Cl)cc2)s1)c1ccc(F)cc1` (centres undefined), 50%.
In the case of `O=C(Nc1ncc(C(Oc2ccc3cc(Br)ccc3c2)c2ccc(Cl)cc2)s1)c1ccc(Cl)nc1` (centres undefined), the inhibition in data set [2] is 45%.
The same measure, in the same setting: as for `O=C(Nc1ncc(Cc2ccc(F)cc2)s1)c1ccccc1`, the figure is 60%.
`Cc1ccc(C)c(S(=O)(=O)Nc2ncc(C(Oc3ccc4cc(Br)ccc4c3)c3ccc(Cl)cc3)s2)c1` (centres undefined): the CC50 in data set [1] was greater than 50 µM. Further, the inhibition entry in data set [2] is “inactive”.
`CCN(CC)C(=O)Nc1ncc(C(Oc2ccc3cc(Br)ccc3c2)c2ccc(Cl)cc2)s1` (centres undefined) came in with an inhibition in data set [2] of 67%.
On to `O=C(Nc1ncc(C(OCc2ccc(F)cc2F)c2ccccc2)s1)c1cccs1` (centres undefined), for which the inhibition in data set [2] was determined as 26%.
Take `O=C(Nc1ncc(C(Oc2ccc3cc(Br)ccc3c2)c2ccc(Cl)cc2)s1)c1cccs1` (centres undefined): the inhibition in data set [2] came to 47%.
In the case of `CCOC(=O)C1=C(CN2CCOCC2)NC(c2nccs2)=NC1c1ccc(F)cc1Br` (centres undefined), the Activity entry in data set [3] is “Dose-dependent effect”.
`CC(C)(C)OC(=O)Nc1ncc(C(Oc2ccc(Cc3ccccc3)cc2)c2ccc(Cl)cc2)s1` (centres undefined) registered a 50% cytotoxic concentration (CC50) in data set [1] greater than 50 µM. For the same molecule, in data set [2], the inhibition result was “inactive”.
The molecule `O=C(Nc1ncc(C(OCc2ccc(Cl)cc2)c2ccccc2)s1)c1cccs1` (centres undefined) showed an inhibition in data set [2] of 59%.
Take `CC(C)(C)OC(=O)Nc1ncc(C(Oc2ccc(F)c(Cl)c2)c2ccc(Cl)cc2)s1` (centres undefined): the CC50 in data set [1] was greater than 50 µM. Moreover, in data set [2], the inhibition result was “inactive”.
In data set [1], `Cc1ccc(S(=O)(=O)Nc2ncc(C(Oc3ccc4cc(Br)ccc4c3)c3ccc(Cl)cc3)s2)c2ccccc12` (centres undefined) registered a CC50 greater than 50 µM. Besides, the inhibition result in data set [2] is “inactive”.
As for `COCCCNc1ncc(C(Oc2ccc3cc(Br)ccc3c2)c2ccc(Cl)cc2)s1` (centres undefined), the inhibition in data set [2] was 38%.
As to `O=S(=O)(Nc1ncc(C(Oc2ccc3cc(Br)ccc3c2)c2ccc(Cl)cc2)s1)c1ccccc1` (centres undefined), the IC50 in data set [3] stood at 2320 nM. The CC50 in data set [1] is greater than 50 µM. Besides, the inhibition in data set [2] came to 63%.
In data set [2], `Cc1ccc(C(=O)Nc2ncc(C(Oc3ccc4cc(Br)ccc4c3)c3ccc(Cl)cc3)s2)cc1` (centres undefined) registered an inhibition of 71%.
`O=C(Nc1ncc(Cc2ccc(Br)cc2)s1)c1cccs1` showed a CC50 in data set [1] greater than 50 µM. Further, the inhibition entry in data set [2] was “inactive”.
`O=C(Nc1ncc(C(OCc2ccc3ccccc3c2)c2ccccc2)s1)c1cccs1` (centres undefined): the inhibition in data set [2] stood at 47%.
`COc1ccc(COC(c2ccccc2)c2cnc(NC(=O)c3cccs3)s2)cc1` (centres undefined) showed an inhibition in data set [2] of 64%.
Regarding `CC(C)(C)OC(=O)Nc1ncc(C(Oc2cccc(C#N)c2)c2ccc(Cl)cc2)s1` (centres undefined), the CC50 in data set [1] is greater than 50 µM. Further, the inhibition result in data set [2] was “inactive”.
In data set [2], `Cc1noc(C)c1C(=O)Nc1ncc(C(Oc2ccc3cc(Br)ccc3c2)c2ccc(Cl)cc2)s1` (centres undefined) yielded an inhibition of 64%.
On the same count and under the same terms, as for `Cc1ccc(COC(c2ccccc2)c2cnc(NC(=O)c3cccs3)s2)cc1` (centres undefined), the figure is 64%.
Turning to `O=C(Nc1ncc(Cc2ccc(F)cc2)s1)c1ccc(Cl)cc1Cl`, the CC50 in data set [1] was greater than 50 µM. The inhibition result in data set [2] is “inactive”.
Regarding `Cc1ccc(C(=O)Nc2ncc(Cc3ccc(F)cc3)s2)cc1`, the inhibition in data set [2] amounted to 53%.
In turn, `COc1ccc(C(=O)Nc2ncc(C(Oc3ccc4cc(Br)ccc4c3)c3ccc(Br)cc3)s2)cc1` (centres undefined) registered a CC50 in data set [1] greater than 50 µM. The inhibition in data set [2] came to 78%.
In data set [1], `N#Cc1cccc(C(=O)Nc2ncc(C(Oc3ccc4cc(Br)ccc4c3)c3ccc(Cl)cc3)s2)c1` (centres undefined) showed a 50% cytotoxic concentration (CC50) greater than 50 µM. Further, the inhibition in data set [2] was 70%.
Take `COc1ccc(C(=O)Nc2ncc(C(Oc3ccc4cc(Br)ccc4c3)c3ccc(C#N)cc3)s2)cc1` (centres undefined): the inhibition entry in data set [2] was “inactive”.
Molecule `O=S(=O)(Nc1ncc(C(Oc2ccc3cc(Br)ccc3c2)c2ccc(Cl)cc2)s1)c1cccs1` (centres undefined) gave an inhibition in data set [2] of 44%.
On the same count and under the same terms, as for `Clc1ccc(C(Oc2ccc3cc(Br)ccc3c2)c2cnc(NCC3CCOCC3)s2)cc1` (centres undefined), the figure is 43%.
Turning to `COc1ccc(C(=O)Nc2ncc(C(Oc3ccc4cc(Br)ccc4c3)c3ccc(F)cc3)s2)cc1` (centres undefined), in data set [1], the CC50 was greater than 50 µM. This molecule showed an inhibition in data set [2] of 76%.
For `COCCc1ccc(OC(c2ccc(Cl)cc2)c2cnc(NC(=O)OC(C)(C)C)s2)cc1` (centres undefined), the CC50 in data set [1] was greater than 50 µM. Further, the inhibition entry in data set [2] is “inactive”.
In turn, `O=C(Nc1ncc(C(OCc2ccc(Br)cc2)c2ccccc2)s1)c1cccs1` (centres undefined) returned an inhibition in data set [2] of 64%.
For the molecule `O=C(Nc1ncc(Cc2ccc(Cl)cc2)s1)c1ccc(F)cc1F`, the inhibition entry in data set [2] is “inactive”.
Take `CCCCCC(=O)Nc1ncc(C(Oc2ccc3cc(Br)ccc3c2)c2ccc(Cl)cc2)s1` (centres undefined): the CC50 in data set [1] was greater than 50 µM. In addition, in data set [2], the inhibition result was “inactive”.
In turn, `O=C(Nc1ncc(C(Oc2ccc3cc(Br)ccc3c2)c2ccc(Cl)cc2)s1)C1CCOCC1` (centres undefined) came in with an inhibition in data set [2] of 66%.

What is called CC50 is the concentration at which the toxic effect on the cells reaches its halfway point. High values mean lower toxicity to the cells, low ones greater toxicity to the cells. The term inhibition denotes the share of the control response that was lost under treatment. A word on the IC50: it is the concentration at which inhibition is half-maximal.
